Experimental data as given in article PMC8416640 (Biochemistry and Biophysics Reports, 2021).

What was measured:
ccT2R201 = ccT2R201 (Cyprinus carpio, UniProt A0A2Z6FB59); type: cell-based, common carp (Cyprinus carpio); conditions: for response of ccT2R201 in screening of bitter compounds: single screening concentration per compound, vs control buffer
In short: (§1)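 Transient co-transfection of HEK293T cells with a pEAK10 vector carrying the carp receptor (cloned from lip cDNA or head genomic DNA) with an N-terminal sst tag (first 45 residues of rat somatostatin receptor 3), human Gα16gust44 and mt-apoclytin-II. Cells were exposed to each bitter test compound at one fixed screening concentration. Luminescence was read as area under the curve in RLU. More than three independent experiments were run in duplicate or triplicate, with paired t-tests.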

ccT2R203-1 = type: cell-based, common carp (Cyprinus carpio); conditions: for response of ccT2R203-1 in screening of bitter compounds: single screening concentration per compound, vs control buffer
ccT2R200-1 = ccT2R200-1 (Cyprinus carpio, UniProt A0A2Z6FB23); type: cell-based, common carp (Cyprinus carpio); conditions: for response of ccT2R200-1 in screening of bitter compounds: single screening concentration per compound, vs control buffer
ccT2R200-2 = ccT2R200-2 (Cyprinus carpio, UniProt A0A2Z6FB19); type: cell-based, common carp (Cyprinus carpio); conditions: for response of ccT2R200-2 in screening of bitter compounds: single screening concentration per compound, vs control buffer
ccT2R202-2 = type: cell-based, common carp (Cyprinus carpio); conditions: single screening concentration per compound, vs control buffer
In short: as §1

mfT2R1 = conditions: mfT2R1, approximate, one range for four receptors; cited from earlier work
lcT2R01 = conditions: lcT2R01, approximate, one range for four receptors; cited from earlier work
drT2R1 = conditions: drT2R1, approximate, one range for four receptors; cited from earlier work
drT2R3a = conditions: approximate, one range for four receptors; cited from earlier work
drT2R4 = conditions: zebrafish receptor; cited from earlier work
ccT2R202-1 = type: cell-based, common carp (Cyprinus carpio); conditions: single screening concentration per compound, vs control buffer
In short: as §1

Chain of ccT2R200-1 (A0A2Z6FB23 1-321): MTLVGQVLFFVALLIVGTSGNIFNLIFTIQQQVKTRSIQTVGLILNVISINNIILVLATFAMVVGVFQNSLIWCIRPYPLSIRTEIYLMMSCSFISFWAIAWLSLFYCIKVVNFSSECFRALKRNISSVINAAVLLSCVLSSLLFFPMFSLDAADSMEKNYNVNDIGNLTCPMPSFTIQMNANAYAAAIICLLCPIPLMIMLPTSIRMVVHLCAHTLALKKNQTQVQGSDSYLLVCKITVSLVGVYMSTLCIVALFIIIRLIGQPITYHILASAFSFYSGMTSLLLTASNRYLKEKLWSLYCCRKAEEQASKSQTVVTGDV
Chain of ccT2R201 (A0A2Z6FB59 1-327): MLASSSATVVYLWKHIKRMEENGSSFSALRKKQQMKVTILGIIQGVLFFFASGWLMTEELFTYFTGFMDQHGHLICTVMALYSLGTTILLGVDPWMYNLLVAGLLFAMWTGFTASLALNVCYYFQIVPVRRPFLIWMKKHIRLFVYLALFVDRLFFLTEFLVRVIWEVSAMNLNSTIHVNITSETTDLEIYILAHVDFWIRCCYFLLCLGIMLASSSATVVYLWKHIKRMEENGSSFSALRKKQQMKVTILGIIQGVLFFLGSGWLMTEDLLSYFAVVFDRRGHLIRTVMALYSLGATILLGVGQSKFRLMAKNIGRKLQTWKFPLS
Chain of ccT2R200-2 (A0A2Z6FB19 1-321): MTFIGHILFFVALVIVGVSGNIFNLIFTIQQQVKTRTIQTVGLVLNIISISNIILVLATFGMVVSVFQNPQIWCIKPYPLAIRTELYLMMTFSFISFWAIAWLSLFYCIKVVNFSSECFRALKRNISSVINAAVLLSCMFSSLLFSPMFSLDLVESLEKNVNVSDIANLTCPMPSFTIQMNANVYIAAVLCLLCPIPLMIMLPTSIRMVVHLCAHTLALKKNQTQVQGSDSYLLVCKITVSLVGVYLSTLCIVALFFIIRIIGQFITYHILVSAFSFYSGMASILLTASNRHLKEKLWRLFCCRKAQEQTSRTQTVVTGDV

Compound | response of ccT2R201 in screening of bitter compounds (ccT2R201) | response of ccT2R203-1 in screening of bitter compounds (ccT2R203-1) | response of ccT2R200-1 in screening of bitter compounds (ccT2R200-1) | also measured
OCc1ccccc1O[C@@H]1O[C@H](CO)[C@@H](O)[C@H](O)[C@H]1O [D-(−)-salicin] | weakly responded | – | – | –
CCCc1cc(=O)[nH]c(=S)[nH]1 [PROP] | strongly activated | strongly activated | weakly responded | response of ccT2R200-2 in screening of bitter compounds (ccT2R200-2): strongly activated
CC1=C[C@H]2[C@H]3[C@H](C(C)=C4[C@H]5OC(=O)[C@@H](C)[C@@H]5CC[C@](C)(O)[C@@H]43)[C@@]13[C@@H]2[C@@](C)(O)CC[C@H]1[C@H](C)C(=O)O[C@@H]13 [absinthin] | – | weakly responded | weakly responded | response of ccT2R200-2 in screening of bitter compounds (ccT2R200-2): weakly responded
C=C1CC[C@@H]2[C@](C)(CO)[C@H](O)CC[C@@]2(C)[C@@H]1C/C=C1/C(=O)OC[C@H]1O [andrographolide] | – | weakly responded | strongly activated | response of ccT2R202-2 in screening of bitter compounds (ccT2R202-2): weakly activated; EC50 (ccT2R200-1): 182 ± 7 µM; EC50 (ccT2R200-2): 335 ± 38 µM; response of ccT2R200-2 in screening of bitter compounds (ccT2R200-2): strongly activated
O=C(N[C@H](CO)[C@H](O)c1ccc([N+](=O)[O-])cc1)C(Cl)Cl [chloramphenicol] | weakly responded | – | – | –
COc1cc2c(c(OC)c1OC)-c1ccc(OC)c(=O)cc1[C@@H](NC(C)=O)CC2 [colchicine] | weakly responded | – | – | –
O=C(O)c1cc(=O)c2c(OCC(O)COc3cccc4oc(C(=O)O)cc(=O)c34)cccc2o1 [cromolyne] | – | – | weakly responded | –
CC[N+](CC)(CC(=O)Nc1c(C)cccc1C)Cc1ccccc1 [denatonium benzoate] | weakly responded | – | – | EC50 (ccT2R201): 44 ± 5 µM; EC50 (mfT2R1): 300 to 3000 µM; EC50 (lcT2R01): 300 to 3000 µM; EC50 (drT2R1): 300 to 3000 µM; EC50 (drT2R3a): 300 to 3000 µM
CN(C)C=S [dimethyl-thioformamide] | – | weakly responded | weakly responded | –
CNC(N)=S [methylthiourea] | – | weakly responded | – | –
C=C(C)[C@@H]1[C@H]2OC(=O)[C@@H]1[C@]1(O)C[C@H]3O[C@]34C(=O)O[C@H]2[C@]14C [picrotoxinin] | – | strongly activated | strongly activated | EC50 (ccT2R203-1; ccT2R203-1, dose-response with seven concentrations, HEK293T, luminescence AUC): 425 ± 99 µM; response of drT2R4 (drT2R4): does not respond; EC50 (ccT2R200-1): 510 ± 26 µM; response of ccT2R200-2 in screening of bitter compounds (ccT2R200-2): strongly activated
O=C1C[C@@H]2OCC=C3CN4CC[C@]56c7ccccc7N1[C@H]5[C@H]2[C@H]3C[C@H]46 [strychinine] | – | – | weakly responded | response of ccT2R202-1 in screening of bitter compounds (ccT2R202-1): weakly activated
CC(C)[C@]12CC(=O)[C@H](C)[C@H]1C2 [α-thujon] | – | – | weakly responded | –
amarogentin | strongly activated | – | strongly activated | –
